# Reference: PubChem BioAssay
# Where “and” joins values, the source holds several entries; their conditions need not be identical. Identical values can stand only once. Calls of active or inactive are those of the source. Unless noted, how the calls were made is not given here.
# Key:
# [1] = target: Pantothenate synthetase (Mycobacterium tuberculosis (strain ATCC 25618 / H37Rv)) (UniProt P9WIL5); assay: Recombinant Mtb pantothenate synthetase (PanC) inhibitors, coupled enzyme, confirmatory (AID 375); details: coupled enzyme assay; at 10 µM, stronger effect = higher value;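 further: 0% = full reaction with vehicle and 100% = no enzyme background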
# Chain of Pantothenate synthetase (Mycobacterium tuberculosis (strain ATCC 25618 / H37Rv)) (P9WIL5 whole entry, looked up): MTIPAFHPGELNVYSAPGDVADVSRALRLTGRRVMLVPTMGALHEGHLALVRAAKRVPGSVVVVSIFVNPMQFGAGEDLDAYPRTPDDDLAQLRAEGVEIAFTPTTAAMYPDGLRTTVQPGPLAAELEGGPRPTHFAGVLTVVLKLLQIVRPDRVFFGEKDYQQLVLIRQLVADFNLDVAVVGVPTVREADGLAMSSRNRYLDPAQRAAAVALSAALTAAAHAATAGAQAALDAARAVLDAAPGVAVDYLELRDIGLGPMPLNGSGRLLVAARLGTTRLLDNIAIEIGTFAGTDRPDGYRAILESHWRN
# [2] = reducers of endogenous Her2 protein level, primary screen, SKBR3 breast tumor cells, AlphaScreen, ATP viability (AID 461;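 active means Her2 level under about 52% in both replicate screens, with viability over 70% of control, limit read from the data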;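 on Her2 level: lower value means less Her2 protein in the cells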;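 on viability: percent of carrier control wells set as 100% viability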); details: 18-24 h, measured here: SKBR3 viability, ATP luminescence, at 10 µM
# [3] = target: Receptor tyrosine-protein kinase erbB-2 (Homo sapiens) (UniProt P04626); assay: as above; details: 18-24 h, at 10 µM, stronger effect = lower value
# Chain of Receptor tyrosine-protein kinase erbB-2 (Homo sapiens) (P04626 whole entry, looked up): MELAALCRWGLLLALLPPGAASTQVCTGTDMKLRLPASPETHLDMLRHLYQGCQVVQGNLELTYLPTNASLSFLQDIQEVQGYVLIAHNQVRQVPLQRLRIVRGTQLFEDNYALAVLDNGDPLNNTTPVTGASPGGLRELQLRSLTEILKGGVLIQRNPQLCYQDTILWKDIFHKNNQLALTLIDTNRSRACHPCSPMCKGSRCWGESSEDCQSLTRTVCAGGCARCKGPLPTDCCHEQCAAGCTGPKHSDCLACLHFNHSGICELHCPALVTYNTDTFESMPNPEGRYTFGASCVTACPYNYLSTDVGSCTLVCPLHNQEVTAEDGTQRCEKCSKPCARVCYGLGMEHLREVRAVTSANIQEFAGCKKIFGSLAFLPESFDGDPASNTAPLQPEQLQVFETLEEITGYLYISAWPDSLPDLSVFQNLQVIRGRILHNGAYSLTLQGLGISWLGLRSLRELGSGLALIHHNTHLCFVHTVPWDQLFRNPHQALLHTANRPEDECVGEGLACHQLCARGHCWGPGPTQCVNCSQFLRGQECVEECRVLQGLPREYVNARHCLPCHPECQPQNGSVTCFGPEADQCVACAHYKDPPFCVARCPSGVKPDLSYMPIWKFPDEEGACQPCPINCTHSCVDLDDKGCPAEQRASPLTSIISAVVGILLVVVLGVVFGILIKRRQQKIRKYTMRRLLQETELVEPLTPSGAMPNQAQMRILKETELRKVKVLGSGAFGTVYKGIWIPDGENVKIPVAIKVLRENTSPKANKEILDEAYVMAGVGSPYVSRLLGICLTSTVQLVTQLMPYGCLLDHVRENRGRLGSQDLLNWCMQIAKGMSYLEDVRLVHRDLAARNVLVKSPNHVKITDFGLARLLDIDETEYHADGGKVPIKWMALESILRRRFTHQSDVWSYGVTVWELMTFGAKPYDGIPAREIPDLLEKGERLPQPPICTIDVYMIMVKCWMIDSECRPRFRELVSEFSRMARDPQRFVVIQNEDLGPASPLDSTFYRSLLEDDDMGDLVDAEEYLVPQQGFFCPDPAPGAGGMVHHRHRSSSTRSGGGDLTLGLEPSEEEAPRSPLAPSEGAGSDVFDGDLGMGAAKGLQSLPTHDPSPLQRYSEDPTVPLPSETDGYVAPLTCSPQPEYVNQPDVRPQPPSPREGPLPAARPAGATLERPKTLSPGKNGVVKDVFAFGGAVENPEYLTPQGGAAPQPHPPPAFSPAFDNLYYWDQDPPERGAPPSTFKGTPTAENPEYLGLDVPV
# [4] = SK-BR-3 cell growth inhibitors, pilot screen, 24 h, human (AID 572;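 active means viability at or below 10% of carrier control in both of two separate runs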;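 further: compound exposure lasted between 18 and 24 h rather than exactly 24 h; 100% = carrier-treated control wells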); details: SK-BR-3 viability, CellTiter-Glo luminescence, at 10 µM, stronger effect = lower value
# [5] = HUVEC growth inhibition – cell-based, human, primary screen (AID 575;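 active means viability at or below 30% in both replicate assays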;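 further: 100% = median of untreated cell wells with 0.1% DMSO on each plate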); details: HUVEC proliferation, CellTiter-Glo luminescence, 72 h; at 10 µM; stronger effect = lower value
# In short: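 Test system: primary human umbilical vein endothelial cells. Quantity: 1250 cells/well. Compound: single 10 µM dose, 0.1% DMSO, from 5x medium stock. Timing: 72 h treatment at 37 °C. Detection: ATP-based CellTiter-Glo luminescent read. Benchmarks: vehicle and MePR control wells. Format: 384-well plates coated with collagen.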
# [6] = growth inhibitors of H69AR lung tumor, primary screen, human, duplicate replicates (AID 580;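 active means viability at or under a set limit in both replicates, limit being median viability minus 3 SD, cut at about 48% in these data, passing the limit was not always enough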;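 further: 100% = mean luminescence of untreated wells and 0% = no signal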); details: H69AR lung tumor cells viability, ATP luminescence, 72 h; at 10 µM; stronger effect = lower value
# [7] = reversal of MRP1-mediated doxorubicin resistance, pilot screen, H69AR cells, doxorubicin co-treatment (AID 601;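 active means viability loss from added drug above about 55%, and viability with drug at most 40%, in both replicates, limit read from the data, passing the limit was not always enough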); details: CellTiter-Glo, 72 h, at 10 µM; for differential viability (reversal): stronger effect = higher value
# [8] = H69AR cells + 2 uM doxorubicin, measured here: viability with 2 uM doxorubicin, stronger effect = lower value
# [9] = H69AR cells, compound alone cytotoxicity
structure (smiles),measurement,setting,value
Cc1oc(-c2ccc(Cl)cc2)nc1CS(=O)CC(=O)NCCCN(C)C1CCCCC1 (stereo unspecified),inhibition,[1],0% (inactive)
Cc1noc(C(=O)Nc2ccc3c(c2)OCO3)c1Cl,inhibition,[1],0% (inactive)
COc1cccc(NC(=O)C2CCN(c3ncccn3)CC2)c1,inhibition,[1],2% (inactive)
CC(c1ccco1)N(C(=O)c1ccc(S(=O)(=O)N2CCCCC2)cc1)c1ccccn1 (stereo unspecified),inhibition,[1],2% (inactive)
COc1ccc(OC)c(N(CC(=O)Nc2cccnc2)S(=O)(=O)c2ccc(OC)c(OC)c2)c1,inhibition,[1],0% (inactive)
O=C1C2CCCN2C(c2ccc(Cl)cc2)N1c1nccs1 (stereo unspecified),inhibition,[1],0% (inactive)
CCOC(=O)N1CCC(NC(=O)c2cc3c(=O)n(C)c4ccccc4c3n2C)CC1,inhibition,[1],0% (inactive)
COc1cccc(CNC(=O)CCn2c(=O)oc3ccccc32)c1,inhibition,[1],0% (inactive)
CC12CCC(C(=O)N3CCN(C(=O)C45CCC(C)(C(=O)O4)C5(C)C)CC3)(OC1=O)C2(C)C,inhibition,[1],0% (inactive)
NC(=O)c1c(NC(=O)CN2CCCC2)sc2c1CCCC2,inhibition,[1],4% (inactive)
CN1CCN(c2nc(-c3ccncc3)nc3ccccc23)CC1,inhibition,[1],0% (inactive)
O=C(NC1CCc2ccccc21)C1CCN(S(=O)(=O)c2ccc(-n3cnnn3)cc2)CC1 (stereo unspecified),inhibition,[1],10% (inactive)
c1ccc(Cn2nnnc2C(c2cccs2)N2CCSCC2)cc1 (stereo unspecified),inhibition,[1],0% (inactive)
CCCCNC(=O)Cn1c(=O)n(C)c2ccccc21,inhibition,[1],0% (inactive)
O=C1NC(Cc2c[nH]c3ccccc23)C(=O)N1CCOc1ccccc1 (stereo unspecified),inhibition,[1],2% (inactive)
O=C(NCc1cccs1)C1CCCN(c2ncccn2)C1 (stereo unspecified),inhibition,[1],0% (inactive)
CCOC(=O)Cc1csc(NC(=O)CN(C)S(=O)(=O)c2ccc3c(c2)CCC(=O)N3)n1,inhibition,[1],0% (inactive)
CCOC(=O)c1cccc(NC(=O)CNS(=O)(=O)c2cccs2)c1,inhibition,[1],0% (inactive)
CCCC(=O)Nc1ncnc2c1ncn2[C@@H]1O[C@@H]2COP(=O)(O)O[C@H]2[C@H]1OC(=O)CCC,inhibition,[1],0% (inactive)
Cn1c(=O)n(CC(=O)OCc2ccccc2)c(=O)c2c1nc1n2CCCN1C1CCCCC1,inhibition,[1],0% (inactive)
COc1ccc(C2(CN(C(C)=O)C(C)=O)CCCC2)cc1OC,inhibition,[1],2% (inactive)
CCCC(=O)O[C@]1(C(=O)COC(C)=O)CC[C@H]2[C@@H]3C[C@H](F)C4=CC(=O)C=C[C@]4(C)[C@@]3(F)[C@@H](O)C[C@@]21C,inhibition,[1],0% (inactive)
NC1=NC(c2ccc(Cl)cc2)n2c(nc3ccccc32)N1 (stereo unspecified),inhibition,[1],0% (inactive)
CCN(CC(=O)Nc1ccc2c(c1)CCC2)Cc1nc2ccccc2c(=O)[nH]1,inhibition,[1],4% (inactive)
CCOCCCNC(=O)C1CCC(=O)N1CCc1ccccc1 (stereo unspecified),inhibition,[1],5% (inactive)
Cc1cccc(OCC(=O)Nc2ccccc2N2CCN(C(=O)C(C)C)CC2)c1C,inhibition,[1],5% (inactive)
CCOC(=O)CSc1nc2ccccc2n1CC(=O)N1CCN(c2ccccc2)CC1,inhibition,[1],0% (inactive)
COC(=O)c1ccc(NC(=O)C2C3CCC(C3)C2C(=O)O)cc1 (stereo unspecified),inhibition,[1],0% (inactive)
COCCCn1c(=N)c(C(=O)NCC2CCCO2)cc2c(=O)n3cccc(C)c3nc21 (stereo unspecified),inhibition,[1],0% (inactive)
CC1CCN(C(=O)Cn2cc3c(n2)CCCC3)CC1,inhibition,[1],0% (inactive)
Cc1ccc(NC(=O)c2cc(S(=O)(=O)N3CCC4(CC3)OCCO4)ccc2F)cc1,inhibition,[1],0% (inactive)
COc1ccc(N(CC(=O)Nc2cc(C)ccc2C)S(=O)(=O)c2c(C)nn(C)c2C)cc1,inhibition,[1],0% (inactive)
O=C(O)c1cnn2c1NC(c1ccc(F)cc1)CC2C(F)(F)F (stereo unspecified),inhibition,[1],2% (inactive)
CC(C)(C)C(=O)CNS(=O)(=O)c1ccc(S(=O)(=O)NC2CCCC2)cc1,inhibition,[1],0% (inactive)
COc1ccc(CNc2oc(-c3ccccc3)nc2C#N)cc1,inhibition,[1],5% (inactive)
Cc1ccc(-c2csc3ncn(-n4c(C)ccc4C)c(=O)c23)o1,inhibition,[1],0% (inactive)
O=C1CC(C(=O)Nc2ccc(Br)cc2)C2(CCCC2)O1 (stereo unspecified),inhibition,[1],1% (inactive)
COc1cc(NC(=O)Cc2ccccc2OC)cc(OC)c1,inhibition,[1],0% (inactive)
O=C(Nc1ccc(F)cc1F)NC1CC(=O)N(Cc2ccccc2)C1 (stereo unspecified),inhibition,[1],1% (inactive)
CC1(C)Cc2cccc(OCC(=O)O)c2O1,inhibition,[1],5% (inactive)
Cc1ccc(Oc2ccc(-c3nc(N)nc(N)n3)cc2)cc1,inhibition,[1],7% (inactive)
CCOc1cccc(-n2nnnc2-c2ccc(OC)cc2)c1,inhibition,[1],9% (inactive)
O=C(CSc1nnc(Cn2cnc3ccccc32)o1)c1ccccc1,inhibition,[1],0% (inactive)
CSc1c(CC(=O)NCCO)n(C)c2ccccc12,inhibition,[1],0% (inactive)
COc1ccc(C(c2nnnn2C2CCCC2)N2CCN(C3CCCC3)CC2)cc1OC (stereo unspecified),inhibition,[1],4% (inactive)
COc1ccc(S(=O)(=O)N2Cc3ccccc3CC2C(=O)Nc2ccc(O)cc2)cc1OC (stereo unspecified),inhibition,[1],10% (inactive)
Cc1ccc(S(=O)(=O)N2CCN(c3nc(C(C)C)c4c(c3C#N)CC(C)(C)OC4)CC2)cc1,inhibition,[1],0% (inactive)
COC(C)(C)c1cc(C(C)(C)C)nc(N)n1,inhibition,[1],0% (inactive)
CC(=O)O[C@H]1CSC[C@H]1NC(=O)c1ccccc1,inhibition,[1],0% (inactive)
Cc1ccc(C(=O)Nc2ccc3c(c2)OCO3)cc1S(=O)(=O)N1CCCC1,inhibition,[1],0% (inactive)
Cc1cccc(NC(=O)c2cc(NC(=O)c3ccco3)ccc2N2CCCCC2)c1,inhibition,[1],2% (inactive)
Cc1cc(C)cc(Nc2ncc3c(n2)CC(c2ccco2)CC3=O)c1 (stereo unspecified),inhibition,[1],3% (inactive)
Cc1ccccc1CS(=O)(=O)Cc1ccc(C(=O)NCCCN2CCOCC2)o1,inhibition,[1],0% (inactive)
Cc1nc(Nc2nc(=O)c3ccccc3n2C)nc2c(C)cccc12,inhibition,[1],0% (inactive)
CCCC(=O)NCCc1cc2c(C)ccc(C)c2[nH]c1=O,inhibition,[1],0% (inactive)
O=C(COC(=O)c1ccccc1O)Nc1ccc(OC(F)F)cc1,inhibition,[1],0% (inactive)
CC1=C(C(N)=O)C(c2ccccn2)n2nc(-c3ccccc3Cl)nc2N1 (stereo unspecified),inhibition,[1],5% (inactive)
CC(=O)c1cccc(NC(=O)c2ccc(NS(C)(=O)=O)cc2)c1,inhibition,[1],1% (inactive)
C[N+]1(C)[C@@H]2CC[C@H]1CC(OC(=O)C(CO)c1ccccc1)C2 (stereo partly specified),inhibition,[1],6% (inactive) and 13% (inactive)
same,viability,[2],97.5% and 140%
same,Her2 level,[3],100% (inactive) and 106% (inactive)
same,viability,[4],97.5% (inactive) and 140% (inactive)
same,viability,[5],103% (inactive) and 106% (inactive)
same,viability,[6],100% (inactive) and 112% (inactive)
same,differential viability (reversal),[7]; H69AR cells + 2 uM doxorubicin,4.59% (inactive) and 7.77% (inactive)
same,viability,[7]; [8],95.6% and 104%
same,viability,[7]; [9],100% and 112%
O=C(CCCC(=O)OCC(=O)NC1CCCC1)Nc1ccccn1,inhibition,[1],4% (inactive)
COc1nc(Oc2ccc(=O)n(C)n2)nc(N(C)C)n1,inhibition,[1],4% (inactive)
Nc1nc(SCc2ccc(Cl)cc2Cl)n[nH]1,inhibition,[1],5% (inactive)
Cc1ccc(N2CC(C)Cn3c2nc2c3c(=O)n(CC(=O)OCc3ccccc3)c(=O)n2C)cc1C (stereo unspecified),inhibition,[1],0% (inactive)
c1nnc(NC2=NCCCCC2)s1,inhibition,[1],0% (inactive)
CC(C)N(CCC(C(N)=O)(c1ccccc1)c1ccccn1)C(C)C (stereo unspecified),inhibition,[1],0% (inactive)
same,viability,[2],85%
same,Her2 level,[3],114% (inactive)
same,viability,[4],85% (inactive)
same,viability,[5],121% (inactive)
same,viability,[6],91.8% (inactive)
same,differential viability (reversal),[7]; H69AR cells + 2 uM doxorubicin,-15.8% (inactive)
same,viability,[7]; [8],108%
same,viability,[7]; [9],91.8%
Cc1ccccc1NC(=O)c1ccc(NC(=O)c2ccco2)cc1,inhibition,[1],0% (inactive)
c1ccc(-n2ncc3c(NC4CCCCCC4)ncnc32)cc1,inhibition,[1],0% (inactive)
COc1ccc2[nH]cc(CCN(C)C)c2c1,inhibition,[1],0% (inactive)
same,viability,[2],108%
same,Her2 level,[3],126% (inactive)
same,viability,[4],108% (inactive)
same,viability,[5],86.3% (inactive)
same,viability,[6],108% (inactive)
same,differential viability (reversal),[7]; H69AR cells + 2 uM doxorubicin,8.63% (inactive)
same,viability,[7]; [8],99.5%
same,viability,[7]; [9],108%
Cn1c(NCc2cccc(Br)c2)nc2ccccc21,inhibition,[1],1% (inactive)
O=C(CN1CCN(Cc2ccc3c(c2)OCO3)CC1)N1CCc2[nH]c3ccc(F)cc3c2C1,inhibition,[1],0% (inactive)
c1ccc2c(c1)OCC(C1=NCCN1)O2 (stereo unspecified),inhibition,[1],0% (inactive)
same,viability,[2],104%
same,Her2 level,[3],108% (inactive)
same,viability,[4],104% (inactive)
same,viability,[5],108% (inactive)
same,viability,[6],81.4% (inactive)
same,differential viability (reversal),[7]; H69AR cells + 2 uM doxorubicin,9.15% (inactive)
same,viability,[7]; [8],72.2%
same,viability,[7]; [9],81.4%
CN(CC(=O)N1CCN(c2ccccn2)CC1)S(=O)(=O)c1ccc2ccccc2c1,inhibition,[1],0% (inactive)
CCN(CC)CCOC(=O)C(c1ccccc1)c1ccccc1,inhibition,[1],0% (inactive)
Cc1nc2ccccc2c2oc(C(=O)NCC3COc4ccccc4O3)cc12 (stereo unspecified),inhibition,[1],0% (inactive)
CC[C@]1(O)CC2CN(CCc3c([nH]c4ccccc34)[C@@](C(=O)OC)(c3cc4c(cc3OC)N(C=O)[C@H]3[C@@](O)(C(=O)OC)[C@H](OC(C)=O)[C@]5(CC)C=CCN6CC[C@]43[C@@H]65)C2)C1 (stereo partly specified),inhibition,[1],1% (inactive)
Cc1nn(C)c(C)c1CNC(=O)c1cc2n(n1)C(C(F)(F)F)CC(c1cccs1)N2 (stereo unspecified),inhibition,[1],7% (inactive)
c1ccc2c(c1)nc(NC1CCCCC1)c1nncn12,inhibition,[1],0% (inactive)
COc1ccc(-c2nnc(-c3cccs3)o2)cc1OC,inhibition,[1],0% (inactive)
O=C(CCCN1CCC2(CC1)C(=O)NCN2c1ccccc1)c1ccc(F)cc1,inhibition,[1],1% (inactive)
same,viability,[2],98%
same,Her2 level,[3],65% (inactive)
same,viability,[4],98% (inactive)
same,viability,[5],96.2% (inactive)
same,viability,[6],87.8% (inactive)
same,differential viability (reversal),[7]; H69AR cells + 2 uM doxorubicin,-9.21% (inactive)
same,viability,[7]; [8],97%
same,viability,[7]; [9],87.8%
Oc1ccc(Cl)cc1-c1cc(-c2ccccc2)n[nH]1,inhibition,[1],0% (inactive)
COc1cc(C(=O)N2CCC(NC(=O)C(Cc3ccc(C)cc3)NC(C)=O)CC2)cc(OC)c1OC (stereo unspecified),inhibition,[1],3% (inactive)
Cn1c(/C(C#N)=C/Nc2ccccn2)nc2ccccc21,inhibition,[1],0% (inactive)
CC[C@@H]1C(=O)OC[C@@H]1Cc1cncn1C,inhibition,[1],0% (inactive)
same,viability,[2],94%
same,Her2 level,[3],107% (inactive)
same,viability,[4],94% (inactive) and 104% (inactive)
same,viability,[5],101% (inactive) and 91.9% (inactive)
same,viability,[6],102% (inactive) and 96% (inactive)
same,differential viability (reversal),[7]; H69AR cells + 2 uM doxorubicin,12.4% (inactive) and -2.8% (inactive)
same,viability,[7]; [8],89.8% and 98.8%
same,viability,[7]; [9],102% and 96%
